Measured values as given in ChEMBL document CHEMBL1135479, “Design, synthesis, and evaluation of new chemosensitizers in multi-drug-resistant Plasmodium falciparum” (2002).

Legend:
[1] = (§1) Fractional inhibitory concentration (FIC) tested against Peruvian PC49 cells, isolate from South America; format: functional, Plasmodium falciparum
Method in brief: (§2)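 Parasite growth read by [3H]hypoxanthine incorporation in erythrocytes at 0.2% parasitemia and 1% hematocrit. Medium: folate- and PABA-free RPMI-1640 with 10% heat-inactivated human plasma or Albumax. Cultures were kept at 37 °C under 5% CO2/5% O2/90% N2, with label added at 42 h and 66 h total incubation. Counts were taken after freeze-thaw harvest, IC50 came from nonlinear logistic fits, and FIC index was derived from isobologram.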

[2] = system: Plasmodium falciparum; assay: Fractional inhibitory concentration (FIC) against Plasmodium falciparum W2 of equimolar (1:1) combination dose with chloroquine; format: functional; method in brief: as §2
[3] = (§3) Fractional inhibitory concentration (FIC) tested against RCS cells, isolate from Brazil.; format: functional, Plasmodium falciparum; method in brief: as §2
[4] = system: Plasmodium falciparum; assay: Fractional inhibitory concentration (FIC) tested against TM91C235 isolate.; format: functional; method in brief: as §2
[5] = system: Plasmodium falciparum; assay: Fractional inhibitory concentration (FIC) (1:1 combination of compound and chloroquine) was tested in Plasmodium falciparum W2 clone.; format: functional; method in brief: as §2
[6] = system: Plasmodium falciparum; assay: Fractional inhibitory concentration (FIC) tested against TM91C235 cells, isolate from South east Asia; format: functional; method in brief: as §2
[7] = system: Plasmodium falciparum; assay: In vitro anti-MDR effect in chloroquine and mefloquine resistant TM91C235 cell lines at 50 ng/ml concentration; format: functional
Method in brief: (§4)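 TM91C235 P. falciparum in erythrocytes at 0.2% parasitemia and 1% hematocrit, in folate- and PABA-free RPMI-1640 with 10% heat-inactivated human plasma or Albumax. Incubated 66 h at 37 °C under 5% CO2/5% O2/90% N2, with 3H-hypoxanthine added at 42 h. Cells lysed by freezing at -70 °C and harvested; inhibition of isotope incorporation read by scintillation counting.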

[8] = system: Plasmodium falciparum; assay: In vitro anti-MDR effect in chloroquine and mefloquine resistant TM91C235 cell lines at 5000 ng/ml concentration; format: functional; method in brief: as §4
[9] = system: Plasmodium falciparum; assay: In vitro anti-MDR effect in chloroquine resistant TM91C235 cell lines at 500 ng/ml concentration in the presence of 10 ng/mL chloroquine; format: functional
Method in brief: (§5)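 Test agent was combined with chloroquine at 10 ng/mL. TM91C235 was cultured in erythrocytes at 0.2% parasitemia and 1% hematocrit, in folate- and PABA-free RPMI-1640, for 66 h at 37 °C under 5% CO2/5% O2/90% N2. 3H-hypoxanthine was added at 42 h, and cell suppression was taken from scintillation counts of harvested lysates.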

[10] = system: Plasmodium falciparum; assay: In vitro anti-MDR effect in mefloquine resistant TM91C235 cell lines at 50 ng/ml concentration in the presence of 5 ng/mL mefloquine; format: functional
Method in brief: (§6)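 Mefloquine was held at 5 ng/mL, combined with test agent. Parasites (TM91C235) were in erythrocytes at 0.2% parasitemia and 1% hematocrit, in folate/PABA-free RPMI-1640 with human plasma or Albumax. Incubation was 66 h at 37 °C in 5% CO2/5% O2/90% N2, with 3H-hypoxanthine added for the last 24 h. Incorporation was counted after freeze-lysis and harvesting.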

[11] = system: Plasmodium falciparum; assay: In vitro anti-MDR effect in mefloquine resistant TM91C235 cell lines at 5000 ng/ml concentration in the presence of 5 ng/mL mefloquine; format: functional; method in brief: as §6
[12] = system: Plasmodium falciparum; assay: In vitro anti-MDR effect in chloroquine and mefloquine resistant TM91C235 cell lines at 500 ng/ml concentration; format: functional; method in brief: as §4
[13] = system: Plasmodium falciparum; assay: In vitro anti-MDR effect in chloroquine resistant TM91C235 cell lines at 50 ng/ml concentration in the presence of 10 ng/mL chloroquine; format: functional; method in brief: as §5
[14] = system: Plasmodium falciparum; assay: In vitro anti-MDR effect in chloroquine resistant TM91C235 cell lines at 5000 ng/ml concentration in the presence of 10 ng/mL chloroquine; format: functional; method in brief: as §5
[15] = system: Plasmodium falciparum; assay: In vitro anti-MDR effect in mefloquine resistant TM91C235 cell lines at 500 ng/ml concentration in the presence of 5 ng/mL mefloquine; format: functional; method in brief: as §6
[16] = system: Plasmodium falciparum; assay: Fractional inhibitory concentration (FIC) against Plasmodium falciparum W2 at equimolar (1:1) combination dose with chloroquine; format: functional; method in brief: as §2
[17] = system: Plasmodium falciparum; assay: Fractional inhibitory concentration (FIC) tested against TM91C235 cells, isolate from South east Asia.; format: functional; method in brief: as §2
[18] = as §3; format: functional; method in brief: as §2
[19] = as §1; format: functional; method in brief: as §2

| SMILES | FIC [1] | FIC [2] | FIC [3] | FIC [4] | FIC [5] | FIC [6] | Suppression [7] | Suppression [8] | Suppression [9] | Suppression [10] | Suppression [11] | Suppression [12] | Suppression [13] | Suppression [14] | Suppression [15] | FIC [16] | FIC [17] | FIC [18] | FIC [19] |
| --- | --- | --- | --- | --- | --- | --- | --- | --- | --- | --- | --- | --- | --- | --- | --- | --- | --- | --- | --- |
| c1ccc2c(c1)Sc1ccccc1N2CCCCN1CCOCC1 | 0.81 | 0.39 | 0.37 | 0.32 |  |  |  |  |  |  |  |  |  |  |  |  |  |  |  |
| CCN(CC)CCCCCCN1c2ccccc2CCc2ccccc21 |  | 0.48 | 0.72 | 0.59 |  |  |  |  |  |  |  |  |  |  |  |  |  |  |  |
| CCN(CC)CCCCN1c2ccccc2Sc2ccccc21 | 0.41 |  | 0.41 |  | 0.23 | 0.29 | 26% | 100% | 99% | 17% | 100% | 38% | 31% | 100% | 30% |  |  |  |  |
| CN(CCCCN1c2ccccc2Sc2ccccc21)Cc1ccccc1 |  |  |  |  |  |  | 13% | 35% | 27% | 0% | 13% | 18% | 14% | 62% | 0% |  |  |  |  |
| CN(CCCCN1c2ccccc2CCc2ccccc21)Cc1ccccc1 |  |  |  |  |  |  | 30% | 60% | 20% | 20% | 41% | 32% | 10% | 33% | 22% |  |  |  |  |
| CN(C)CCCCN1c2ccccc2CCc2ccccc21 | 0.62 | 0.23 | 0.52 | 0.26 |  |  | 59% | 96% | 99% | 43% | 95% | 73% | 99% | 100% | 70% |  |  |  |  |
| c1ccc(CN(CCCCN2c3ccccc3CCc3ccccc32)Cc2ccccc2)cc1 |  |  |  |  |  |  | 11% | 13% | 8% | 14% | 19% | 17% | 6% | 13% | 22% |  |  |  |  |
| CCN(CC)CCCCN1c2ccccc2CCc2ccccc21 | 0.57 | 0.39 | 0.57 | 0.41 |  |  | 62% | 100% | 100% | 64% | 100% | 95% | 99% | 100% | 95% |  |  |  |  |
| CN(C)CCCCN1c2ccccc2Sc2ccccc21 |  |  |  |  |  |  | 17% | 92% | 97% | 2% | 92% | 27% | 30% | 100% | 31% | 0.23 | 0.28 | 0.51 |  |
| CN1CCN(CCCCN2c3ccccc3CCc3ccccc32)CC1 |  | 0.52 | 0.66 | 0.54 |  |  |  |  |  |  |  |  |  |  |  |  |  |  |  |
| c1ccc2c(c1)Sc1ccccc1N2CCCCN1CCCC1 | 0.5 | 0.21 | 0.51 | 0.25 |  |  | 38% | 96% | 99% | 33% | 95% | 70% | 99% | 100% | 67% |  |  |  |  |
| c1ccc2c(c1)Sc1ccccc1N2CCCCN1CCCCC1 | 0.83 | 0.49 | 0.68 | 0.52 |  |  |  |  |  |  |  |  |  |  |  |  |  |  |  |
| c1ccc2c(c1)CCc1ccccc1N2CCCCN1CCCCC1 | 0.73 | 0.45 | 0.36 | 0.54 |  |  |  |  |  |  |  |  |  |  |  |  |  |  |  |
| c1ccc2c(c1)CCc1ccccc1N2CCCCN1CCOCC1 | 0.78 | 0.31 | 0.89 | 0.54 |  |  |  |  |  |  |  |  |  |  |  |  |  |  |  |
| c1ccc2c(c1)CCc1ccccc1N2CCCCCN1CCCC1 | 0.59 | 0.48 | 0.37 | 0.55 |  |  |  |  |  |  |  |  |  |  |  |  |  |  |  |
| CN1CCN(CCCCN2c3ccccc3Sc3ccccc32)CC1 | 0.98 | 0.4 | 0.49 | 0.48 |  |  |  |  |  |  |  |  |  |  |  |  |  |  |  |
| CCN(CC)CCCCN1c2ccccc2C=Cc2ccccc21 | 0.6 | 0.53 | 0.39 | 0.33 |  |  |  |  |  |  |  |  |  |  |  |  |  |  |  |
| C1=Cc2ccccc2N(CCCCN2CCCC2)c2ccccc21 | 0.74 | 0.33 | 0.59 | 0.49 |  |  |  |  |  |  |  |  |  |  |  |  |  |  |  |
| c1ccc2c(c1)CCc1ccccc1N2CCCCN1CCCC1 | 0.66 | 0.32 | 0.51 | 0.42 |  |  | 58% | 100% | 100% | 64% | 100% | 98% | 99% | 100% | 96% |  |  |  |  |
| CCN(CC)CCCCCN1c2ccccc2CCc2ccccc21 | 0.82 | 0.44 | 0.36 | 0.48 |  |  |  |  |  |  |  |  |  |  |  |  |  |  |  |
| c1ccc2c(c1)CCc1ccccc1N2CCCCCCN1CCCC1 | 0.92 | 0.57 | 0.6 | 0.54 |  |  |  |  |  |  |  |  |  |  |  |  |  |  |  |
| c1ccc(CN(CCCCN2c3ccccc3Sc3ccccc32)Cc2ccccc2)cc1 |  |  |  |  |  |  | 7% | 22% | 16% | 0% | 9% | 10% | 12% | 25% | 3% |  |  |  |  |
| COc1ccc(CCN(C)CCCC(C#N)(c2ccc(OC)c(OC)c2)C(C)C)cc1OC (configuration not stated) [VERAPAMIL] |  | 0.51 |  |  |  |  |  |  |  |  |  |  |  |  |  |  |  | 0.63 | 0.61 |
